PTK2B oligo ant: antagonists of Pyk2 self-association, primary screen, Q293 cells, FERM NanoBiT luminescence, HTS | Protein-tyrosine kinase 2-beta (Homo sapiens), Q14289 | 0.83% of 99,000 active | z-score (the deposit names both 25 µM and 10 µM) | AID 1347419, 2020 | active compounds read low;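 active = Z-score of -3 or lower, scaled per plate to the spread of control and sample wells; inactive = z-score above -3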;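 note: negative z-score means lost luminescence so less FERM oligomerization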
E coli WT exp: growth inhibitors of wild-type E. coli, primary screen, strain BW25113, expanded library, OD600; OD600 absorbance; growth inhibition, % at 100 µM; 0.15% of 98,000 active;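 active = growth inhibition above about 50% at one test dose, limit read from the data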;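 note: growth measured after 20 h incubation at 37 °C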
Mac1 fbg inh: inhibitors of CD11b/CD18 adhesion to fibrinogen, primary screen, K562 cells, luminescence; ATPlite luminescence; Mn2+ added to activate the integrin; inhibition, % at 10 µM; AID 1497, 2009; 0.54% of 93,000 active; Integrin beta-2 (Homo sapiens) + Integrin alpha-M (Homo sapiens), P05107+P11215;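 active = primary inhibition of 50% or more at 10 µM, then 40% or more on retest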
Target sequence (P05107 whole entry, looked up, other chains not shown): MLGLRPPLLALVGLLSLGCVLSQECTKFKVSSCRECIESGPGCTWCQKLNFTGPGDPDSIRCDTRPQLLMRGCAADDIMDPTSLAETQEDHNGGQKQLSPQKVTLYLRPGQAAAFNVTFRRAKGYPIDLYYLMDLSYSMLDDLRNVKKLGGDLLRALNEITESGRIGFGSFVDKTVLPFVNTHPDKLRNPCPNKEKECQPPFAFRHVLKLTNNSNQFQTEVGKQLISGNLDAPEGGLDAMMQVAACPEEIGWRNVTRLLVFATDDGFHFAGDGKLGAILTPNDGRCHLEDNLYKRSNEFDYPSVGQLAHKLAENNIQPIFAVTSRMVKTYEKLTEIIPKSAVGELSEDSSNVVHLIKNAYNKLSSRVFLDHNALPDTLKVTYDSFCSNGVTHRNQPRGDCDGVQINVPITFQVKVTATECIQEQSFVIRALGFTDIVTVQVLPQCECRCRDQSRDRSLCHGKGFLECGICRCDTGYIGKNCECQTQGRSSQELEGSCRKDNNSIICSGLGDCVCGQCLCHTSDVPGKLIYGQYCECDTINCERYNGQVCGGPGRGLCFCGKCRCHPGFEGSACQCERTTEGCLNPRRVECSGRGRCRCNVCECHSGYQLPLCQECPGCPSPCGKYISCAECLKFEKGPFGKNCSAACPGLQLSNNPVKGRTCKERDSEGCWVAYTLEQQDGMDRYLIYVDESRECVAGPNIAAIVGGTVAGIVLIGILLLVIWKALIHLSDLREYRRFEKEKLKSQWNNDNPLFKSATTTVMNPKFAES
tolC growth inh: growth inhibitors of E. coli tolC mutant, primary screen, strain BW25113 ΔtolC::kan, 384-well | OD615 | growth inhibition, % at 10 µM (by protocol) | 2.2% of 65,000 active | AID 573, 2007;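 active = growth inhibition at or above a cutoff equal to the mean over every tested compound plus 3 SD, cut at about 60% in these data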;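 note: growth measured after 20 h incubation at 37 °C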
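test system = E. coli BW25113 ΔtolC::kan bacteria | medium = LB with kanamycin 50 µg/mL | signal = OD at 615 nm | schedule = 37 °C, 20 h exposure | evaluation = % inhibition of E. coli growth | compound dosing = one dose of 10 µM final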
Mac1 fbg enh: enhancers of CD11b/CD18 adhesion to fibrinogen, primary screen, K562 cells, luminescence; Integrin beta-2 (Homo sapiens) + Integrin alpha-M (Homo sapiens), P05107+P11215; ATPlite luminescence; activation, % at 10 µM; 0.07% of 93,000 active; AID 1499, 2009;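 active = 10 µM primary screen giving 50% or more activity, confirmed by 40% or more on retest at that dose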
Of the large screens only hits and unclear results are named; the others gave an inactive call. Hits are enriched below; roughly 2.3% of the tested compounds scored in any of these assays.

Cc1ccc(NCc2nnc(SCC(=O)c3ccccc3)n2Cc2ccco2)c(C)c1	none
COc1ccc(C(=O)O/N=C(\C)c2ccccc2)cc1	none (no result: tolC growth inh)
COc1ccc(-c2cnc(SCC(=O)Nc3cc(C)on3)n2Cc2ccco2)cc1	tolC growth inh 80
COc1ccc(/C=c2/sc3n(c2=O)C(c2ccccc2OC)C2=C(N=3)c3ccccc3CC2)cc1O (stereo unspecified)	Mac1 fbg enh 169 (no result: tolC growth inh)
C/C(=N/NC(N)=S)c1ccccc1[N+](=O)[O-]	none (no result: Mac1 fbg inh, tolC growth inh, Mac1 fbg enh)
COc1ccccc1C1C2=C(N=C3SCC(=O)N31)c1ccccc1CC2 (stereo unspecified)	none
CCn1nnc(NC(=O)CSc2ccc(Cl)cc2)n1	none
COc1ccc(C2C3=C(CC(C)(C)CC3=O)Oc3ncn(Cc4ccccc4)c(=N)c32)cc1 (stereo unspecified)	PTK2B oligo ant -3.71 (no result: tolC growth inh)
CCCNC(=O)CN1C(=O)NC2(CCCc3cc(OC)ccc32)C1=O (stereo unspecified)	none (no result: tolC growth inh)
Cc1ccc(N2C(=S)N=C(Nc3ccccc3C)C23CCOC(C)(C)C3)cc1 (stereo unspecified)	none (no result: Mac1 fbg inh, tolC growth inh, Mac1 fbg enh)
CCc1nnc(NC(=O)CSc2nnc(-c3ccccc3O)n2CC)s1	none (no result: tolC growth inh)
c1ccc(C(c2nnnn2Cc2ccco2)N2CCN(c3nc4ccccc4s3)CC2)cc1 (stereo unspecified)	none (no result: E coli WT exp, Mac1 fbg inh, tolC growth inh, Mac1 fbg enh)
COc1ccc(C2CC(c3ccccc3)n3nc(NC(=O)c4cccs4)nc3N2)cc1 (stereo unspecified)	tolC growth inh 65
CN(c1ccccc1)C(c1ccc(F)cc1)c1nnnn1CC1CCCO1 (stereo unspecified)	none
COc1cc(/C=C(/C#N)c2nc3ccccc3[nH]2)ccc1OCC(=O)Nc1ccccc1C	Mac1 fbg enh 204 (no result: tolC growth inh)
CCOC(=O)c1c(=O)n(O)c2ccc(OC)cc2[n+]1[O-]	none (no result: tolC growth inh)
O=C(NCC1CCCO1)c1sc(=S)n2c1[nH]c(=O)c1ccc(C(=O)N3CCCCC3)cc12 (stereo unspecified)	tolC growth inh 67
COC(=O)C(C)(C(=O)OC)c1ccccc1[N+](=O)[O-]	none (no result: tolC growth inh)
Cc1cc(/C=C(/C#N)c2cccc(Cl)c2)c(C)n1C	none (no result: PTK2B oligo ant, Mac1 fbg inh, tolC growth inh, Mac1 fbg enh)
c1ccc(-c2nc(NC3CC3)nc(-n3ccnc3)n2)cc1	none
N/C(=N/O)c1nc(N2CCCCC2)nc(N2CCCCC2)n1	none (no result: Mac1 fbg inh, Mac1 fbg enh)
N/C(=N/O)c1nc(N2CCCC2)nc(N(c2ccccc2)c2ccccc2)n1	tolC growth inh 72
Cc1ccc(C2C=C(c3ccccc3OC(F)F)Nc3ncnn32)cc1 (stereo unspecified)	none
Cc1nn(-c2nc3ccccc3n2Cc2ccccc2)c2c1C(=O)CC(C)(C)C2	PTK2B oligo ant -4, tolC growth inh 91
Cc1cccc(N2CCN(C(=O)Cc3c(C(=O)O)[nH]c4ccc(Cl)cc34)CC2)c1C	tolC growth inh 87
CN1c2ccccc2C(O)=C(C(=S)Nc2ccc(F)c(Cl)c2)S1(=O)=O	Mac1 fbg inh 84 (no result: tolC growth inh)
Cc1ccc(S(=O)(=O)NCCSc2nnnn2-c2cc(C)ccc2C)cc1	tolC growth inh 68
O=C(Nc1cccc(Cl)c1)N(CCN1CCOCC1)Cc1cccc(Cl)c1	tolC growth inh 100.0
N#Cc1c(NC(=O)c2ccc(Br)o2)n(-c2ccccc2)c2nc3ccccc3nc12	tolC growth inh 62 (no result: PTK2B oligo ant, E coli WT exp, Mac1 fbg inh, Mac1 fbg enh)
Cc1nc(N)c(C#N)c(-c2ccccc2)c1C	none
CCCCCOc1ccc(Br)cc1CSC(=N)N	Mac1 fbg inh 105 (no result: PTK2B oligo ant, E coli WT exp, tolC growth inh)
O=C(Nc1ccccc1)Nc1cc(Cl)cc(Cl)c1	Mac1 fbg inh 56 (no result: tolC growth inh)
c1ccc(Cc2nnc3sc(-c4ccccn4)nn23)cc1	none
C=CCn1c(=O)c2c3c(sc2n2c(Nc4ccccc4)nnc12)CCCC3	PTK2B oligo ant -3.7 (no result: tolC growth inh)
Cc1cc(C(=O)OCn2nnc3ccccc3c2=O)c(C)n1-c1ccccc1	PTK2B oligo ant -3.7
CNC(=O)COC(=O)c1ccc(-c2nc3ccccc3s2)s1	Mac1 fbg inh 64 (no result: tolC growth inh)
CC(C)C(=O)N1CCN(c2ccc(NC(=O)c3ccc4c(c3)OCCO4)cc2Cl)CC1	PTK2B oligo ant -3.56 (no result: tolC growth inh)
C=CCn1c(NS(=O)(=O)c2ccccc2)c(S(=O)(=O)c2ccc(C)cc2)c2nc3ccccc3nc21	Mac1 fbg inh 96 (no result: E coli WT exp, tolC growth inh)
CC1=NN(Cc2ccccc2)C(=O)C1C(c1ccccc1)C(C#N)C#N (stereo unspecified)	PTK2B oligo ant -3.6 (no result: Mac1 fbg inh, tolC growth inh, Mac1 fbg enh)
O=C(NCc1ccco1)c1ccc(S(=O)(=O)N2CCCc3ccccc32)cc1	tolC growth inh 70.8
CC(Oc1ccc(Cl)cc1Cl)c1nc(-c2ccc(NC(=O)c3ccccn3)cc2)no1 (stereo unspecified)	none (no result: E coli WT exp, Mac1 fbg inh, tolC growth inh, Mac1 fbg enh)
CCn1cc(C(=O)O)c(=O)c2cc(OC)ccc21	tolC growth inh 96.5
O=C(Nc1ccc(Cl)c(Cl)c1)OCc1cccnc1	tolC growth inh 92 (no result: Mac1 fbg inh, Mac1 fbg enh)
CCOC(=O)c1c(C)[nH]c(N=Nc2ccccc2C)c1C	none (no result: tolC growth inh)
O=C(Oc1cc2oc(=O)c3c(c2cc1Cl)CCCC3)c1ccco1	none (no result: Mac1 fbg inh, Mac1 fbg enh)
C=CCc1cc(/C=N/NC(=O)CSc2nnc(CCCc3ccc(OC)cc3)o2)cc(OC)c1O	none (no result: tolC growth inh)
Cc1ccc(S(=O)(=O)NCCSc2nnnn2-c2ccccc2)cc1	none (no result: E coli WT exp, Mac1 fbg inh, tolC growth inh, Mac1 fbg enh)
CC(/C=C1\SC(=S)N(CCCC(=O)Nc2ccc(C(=O)O)c(O)c2)C1=O)=C\c1ccccc1	Mac1 fbg enh 85.7 (no result: PTK2B oligo ant, E coli WT exp, tolC growth inh)
